Series [1] is described as follows: Tested for extracellular drug concentration required to kill 50 percent of V-79 cells after one hour incubation period. Conditions: Chinese hamster, V79 cells; read-out: LD50.
A short description of series [2]: Tested for extracellular drug concentration required to kill 50 percent of V-79 cells after one hour incubation period and subsequent exposure red light. Conditions: Chinese hamster, V79 cells; read-out: LD50.
Series [3] can be described thus: Tumor/plasma uptake ratio after 1 hr. It is filed as functional. In a few lines:
(§1)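 The ratio of tumour uptake (μg/g) to muscle uptake (μg/g), or to plasma concentration (μg/mL), was taken at each time point. Mice were EMT-6-bearing BALB/c (n = 3) given 1 μmol/kg iv in 10% Cremophor emulsion. Dye was measured by fluorescence (ex 766, em 780 nm) in DMF extracts and quantified against tissue-specific calibration curves.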

A short description of series [4]: Tumor/muscle uptake ratio after 1 day. The format is functional, Muscle tissue. The method, boiled down:
as §1

For series [5], the system named is Mus musculus. Description: Mean tissue uptake in skin determined in tumor-bearing mice after 7 days by intravenous administration at 1 umol/kg. The format is functional. The method, boiled down: (§2)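 Male BALB/c AnN mice carrying intradermal EMT-6 tumours on the hind thighs (2×10^5 cells; used 6-8 days later at 4-8 mm diameter) received 1 μmol/kg iv via the tail vein in 10% Cremophor emulsion. Plasma from orbital-sinus blood and excised tissue were extracted with DMF overnight at 37 °C, then centrifuged. Dye was read by fluorescence (ex 766, em 780 nm) against per-tissue calibration curves. Mean with SE, n = 3.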

Series [6] deals with Mus musculus. Description: Tested for plasma concentration in tumor-bearing mice after 2 day by intravenous administration at 1 umol/kg. The format is functional. The method, boiled down: as §2
The test system of series [7] is Mus musculus. Description: Mean tissue uptake in tumor determined in tumor-bearing mice after 6 hour by intravenous administration at 1 umol/kg. The format is functional. In a few lines: as §2
Series [8] in a line: Tumor/muscle uptake ratio after 12 hr. It is filed as functional, Muscle tissue. The method, boiled down: as §1
For series [9], the system named is Mus musculus. Description: Mean tissue uptake in skin determined in tumor-bearing mice after 12 hr by intravenous administration at 1 umol/kg. It is filed as functional. In a few lines:
as §2

Series [10] has as its system Mus musculus. Description: Mean tissue uptake in skin determined in tumor-bearing mice after 3 days by intravenous administration at 1 umol/kg. The format is functional. The method, boiled down: as §2
The test system of series [11] is Mus musculus. As to the kind of experiment: Mean tissue uptake in skin determined in tumor-bearing mice after 3 hr by intravenous administration at 1 umol/kg. The format is functional. The method, boiled down:
as §2

The subject of series [12] is Mus musculus. Description: Mean tissue uptake in tumor determined in tumor-bearing mice after 2 day by intravenous administration at 1 umol/kg. It is filed as functional. In a few lines:
as §2

Series [13] concerns Mus musculus. As to the kind of experiment: Mean tissue uptake in tumor determined in tumor-bearing mice after 1 hour by intravenous administration at 1 umol/kg. It is filed as functional. The method, boiled down: as §2
In series [14] the test system is Mus musculus. As to the kind of experiment: Mean tissue uptake in muscle determined in tumor-bearing mice after 1 day by intravenous administration at 1 umol/kg. The format is functional. The method, boiled down: as §2
Series [15] concerns Mus musculus. Description: Mean tissue uptake in tumor determined in tumor-bearing mice after 3 day by intravenous administration at 1 umol/kg. The format is functional. In a few lines: as §2
For series [16], the system named is Mus musculus. Description: Mean tissue uptake in muscle determined in tumor-bearing mice after 3 days by intravenous administration at 1 umol/kg. The format is functional. In a few lines: as §2
The nature of series [17]: Tumor/plasma uptake ratio after 1 day. The format is functional. In a few lines:
as §1

A short description of series [18]: Tumor/plasma uptake ratio after 3 days. It is filed as functional. In a few lines: as §1
For series [19], the system named is Mus musculus. As to the kind of experiment: Tested for plasma concentration in tumor-bearing mice after 6 hour by intravenous administration at 1 umol/kg. The format is functional. The method, boiled down: as §2
For series [20], the system named is Mus musculus. As to the kind of experiment: Mean tissue uptake in skin determined in tumor-bearing mice after 1 day by intravenous administration at 1 umol/kg. It is filed as functional. The method, boiled down: as §2
Series [21] concerns Mus musculus. Description: Tested for plasma concentration in tumor-bearing mice after 7 day by intravenous administration at 1 umol/kg. The format is functional. The method, boiled down: as §2
Series [22] deals with Mus musculus. Description: Mean tissue uptake in muscle determined in tumor-bearing mice after 6 hour by intravenous administration at 1 umol/kg. It is filed as functional. The method, boiled down:
as §2

Series [23] is described as follows: Tumor/plasma uptake ratio after 12 hr. The format is functional. The method, boiled down:
as §1

Series [24] has as its system Mus musculus. As to the kind of experiment: Mean tissue uptake in tumor determined in tumor-bearing mice after 12 hour by intravenous administration at 1 umol/kg. It is filed as functional. In a few lines: as §2
In series [25] the test system is Mus musculus. Description: Tested for plasma concentration in tumor-bearing mice after 1 hour by intravenous administration at 1 umol/kg. The format is functional. The method, boiled down:
as §2

The subject of series [26] is Mus musculus. As to the kind of experiment: Mean tissue uptake in tumor determined in tumor-bearing mice after 7 day by intravenous administration at 1 umol/kg. It is filed as functional. In a few lines:
as §2

The test system of series [27] is Mus musculus. Description: Mean tissue uptake in skin determined in tumor-bearing mice after 1 hr by intravenous administration at 1 umol/kg. The format is functional. In a few lines:
as §2

Series [28] is described as follows: Tumor/muscle uptake ratio after 2 day. The format is functional, Muscle tissue. In a few lines: as §1
Series [29] deals with Mus musculus. As to the kind of experiment: Mean tissue uptake in tumor determined in tumor-bearing mice after 1 day by intravenous administration at 1 umol/kg. The format is functional. In a few lines: as §2
Series [30] in a line: Tumor/muscle uptake ratio after 6 hr. The format is functional, Muscle tissue. In a few lines: as §1
In series [31] the test system is Mus musculus. As to the kind of experiment: Mean tissue uptake in tumor determined in tumor-bearing mice after 3 hour by intravenous administration at 1 umol/kg. It is filed as functional. In a few lines:
as §2

The nature of series [32]: Tumor/plasma uptake ratio after 6 hr. The format is functional. The method, boiled down: as §1
Series [33] has as its system Mus musculus. As to the kind of experiment: Tested for plasma concentration in tumor-bearing mice after 1 day by intravenous administration at 1 umol/kg. It is filed as functional. The method, boiled down: as §2
In series [34] the test system is Mus musculus. As to the kind of experiment: Tested for plasma concentration in tumor-bearing mice after 3 hour by intravenous administration at 1 umol/kg. The format is functional. The method, boiled down: as §2
Series [35] is described as follows: Tumor/muscle uptake ratio after 3 days. The format is functional, Muscle tissue. The method, boiled down: as §1
Series [36] can be described thus: Tumor/muscle uptake ratio after 3 hr. It is filed as functional, Muscle tissue. In a few lines: as §1
In series [37] the test system is Mus musculus. Description: Mean tissue uptake in muscle determined in tumor-bearing mice after 12 hour by intravenous administration at 1 umol/kg. The format is functional. The method, boiled down:
as §2

The nature of series [38]: Tumor/plasma uptake ratio after 3 hr. The format is functional. The method, boiled down:
as §1

The nature of series [39]: Tumor/plasma uptake ratio after 2 day. The format is functional. In a few lines: as §1
Series [40] in a line: Tumor/muscle uptake ratio after 7 days. The format is functional, Muscle tissue. The method, boiled down: as §1
Series [41] relates to Mus musculus. Description: Mean tissue uptake in muscle determined in tumor-bearing mice after 7 days by intravenous administration at 1 umol/kg. The format is functional. In a few lines:
as §2

The test system of series [42] is Mus musculus. Description: Mean tissue uptake in muscle determined in tumor-bearing mice after 1 hour by intravenous administration at 1 umol/kg. The format is functional. In a few lines: as §2
In series [43] the test system is Mus musculus. As to the kind of experiment: Tested for plasma concentration in tumor-bearing mice after 3 day by intravenous administration at 1 umol/kg. The format is functional. The method, boiled down: as §2
Series [44] deals with Mus musculus. Description: Tested for plasma concentration in tumor-bearing mice after 12 hour by intravenous administration at 1 umol/kg. It is filed as functional. In a few lines:
as §2

For series [45], the system named is Mus musculus. Description: Mean tissue uptake in muscle determined in tumor-bearing mice after 2 day by intravenous administration at 1 umol/kg. The format is functional. The method, boiled down:
as §2

Series [46] deals with Mus musculus. As to the kind of experiment: Mean tissue uptake in skin determined in tumor-bearing mice after 6 hr by intravenous administration at 1 umol/kg. It is filed as functional. In a few lines: as §2
In series [47] the test system is Mus musculus. As to the kind of experiment: Mean tissue uptake in skin determined in tumor-bearing mice after 2 day by intravenous administration at 1 umol/kg. It is filed as functional. The method, boiled down: as §2
Series [48] can be described thus: Tumor/muscle uptake ratio after 1 hr. The format is functional, Muscle tissue. The method, boiled down: as §1
The test system of series [49] is Mus musculus. Description: Mean tissue uptake in muscle determined in tumor-bearing mice after 3 hour by intravenous administration at 1 umol/kg. The format is functional. In a few lines:
as §2

As for `CCCCCCCCCCCCCCCCCC[Si](C)(C)O[Si]1(O[Si](C)(C)CCCCCCCCCCCCCCCCCC)n2c3c4cc5ccccc5cc4c2/N=C2N=C(/N=c4/c5cc6ccccc6cc5/c(n41)=N/C1=NC(=N\3)/c3cc4ccccc4cc31)c1cc3ccccc3cc1\2`, the CC50 at 1 h in [1] is 4.2 µM; in series [2], 1.8 µM.

`CC(C)(C)[Si](C)(C)O[Si]1(O[Si](C)(C)C(C)(C)C)n2c3c4cc5ccccc5cc4c2/N=C2N=C(/N=c4/c5cc6ccccc6cc5/c(n41)=N/C1=NC(=N\3)/c3cc4ccccc4cc31)c1cc3ccccc3cc1\2`: the CC50 at 1 h is 36 µM in series [1] and 12 µM in series [2].

As for `CC(C)C(C)(C)[Si](C)(C)O[Si]1(O[Si](C)(C)C(C)(C)C(C)C)n2c3c4cc5ccccc5cc4c2/N=C2N=C(/N=c4/c5cc6ccccc6cc5/c(n41)=N/C1=NC(=N\3)/c3cc4ccccc4cc31)c1cc3ccccc3cc1\2`, the Ratio in series [3] is 0.03; in series [4], 6.4; in [8], 10; in series [17], 0.34; in series [18], 38; in series [23], 0.16. Also, the Ratio was 9.1 in series [28]; 0.7 in series [30]; 0.07 in series [32]; 5.9 in series [35]; 1.4 in [36]; 0.04 in [38]. Also, the Ratio is listed as 3.5 in series [39], 6.4 in series [40] and 3.6 in series [48]. Besides, the Tissue distribution with Mus musculus [5] came to 0.35 µg/g; in the series with Mus musculus [7], 0.65 µg/g; in the series with Mus musculus [9], 0.56 µg/g; in the series on Mus musculus [10], 0.44 µg/g; with Mus musculus [11], 0.51 µg/g; in the series on Mus musculus [12] it was 0.73 µg/g. Moreover, the Tissue distribution was 0.43 µg/g in the series with Mus musculus [13]; 0.11 µg/g in the series on Mus musculus [14]; 0.77 µg/g in the series on Mus musculus [15]; 0.13 µg/g in the series with Mus musculus [16]; 0.46 µg/g with Mus musculus [20]; 0.98 µg/g in the series with Mus musculus [22]. For the same compound, the Tissue distribution is 0.9 µg/g in the series with Mus musculus [24]; 0.51 µg/g with Mus musculus [26]; 0.13 µg/g in the series with Mus musculus [27]; 0.71 µg/g in the series on Mus musculus [29]; 0.46 µg/g in the series on Mus musculus [31]; 0.09 µg/g in the series on Mus musculus [37]. In addition, the Tissue distribution worked out at 0.08 µg/g in the series with Mus musculus [41]; 0.12 µg/g in the series with Mus musculus [42]; 0.08 µg/g with Mus musculus [45]; 0.36 µg/g in the series on Mus musculus [46]; 0.43 µg/g with Mus musculus [47]; 0.32 µg/g with Mus musculus [49]. The Blood clearance in the series on Mus musculus [6] came out at 0.21 µg/mL; with Mus musculus [19] it was 9.12 µg/mL; with Mus musculus [21] it was 0 µg/mL; in the series with Mus musculus [25] it was 12.94 µg/mL; in the series on Mus musculus [33] it was 2.06 µg/mL; in the series on Mus musculus [34] it was 11.28 µg/mL. Moreover, the Blood clearance with Mus musculus [43] was determined as 0.02 µg/mL; with Mus musculus [44] it was 5.51 µg/mL. Further, the CC50 at 1 h in series [1] was found to be 6.5 µM; in [2], 5.5 µM.

As to `CCCCCC[Si](CCCCCC)(CCCCCC)O[Si]1(O[Si](CCCCCC)(CCCCCC)CCCCCC)n2c3c4cc5ccccc5cc4c2/N=C2N=C(/N=c4/c5cc6ccccc6cc5/c(n41)=N/C1=NC(=N\3)/c3cc4ccccc4cc31)c1cc3ccccc3cc1\2`, the results for the CC50 at 1 h in [1] and in series [2] were 46 µM and 29 µM, respectively.

These data come from ChEMBL document CHEMBL1127321, “Synthesis and photodynamic activities of silicon 2,3-naphthalocyanine derivatives” (J Med Chem, 1994).
